Assay results taken from ChEMBL document CHEMBL3525985, “Regiospecificity and stereospecificity of human UDP-glucuronosyltransferases in the glucuronidation of estriol, 16-epiestriol, 17-epiestriol, and 13-epiestradiol” (Drug Metab Dispos, 2013).

Key:
Type in all cases: ADME
[1] = tested on: Liver microsome; assay: Drug metabolism in human liver microsomes assessed as 17-epiestriol-3-glucuronide formation after 15 to 60 mins by Michaelis-Menten equation analysis in presence of UDPGA
In short: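 Pooled human liver microsomes (30 donors), 0.5 or 10 µg, with alamethicin at 5% of total protein. Incubated with 50 mM phosphate pH 7.4, 10 mM MgCl₂, 5 mM UDPGA and 10% DMSO for 15–60 min at 37°C. Each glucuronide regioisomer quantified by HPLC, in triplicate, with substrate consumption at or below 10%.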

[2] = biological target: T1, UDP-glucuronosyltransferase 2A1 (Homo sapiens, UniProt P0DTE4); assay: Drug metabolism assessed as recombinant human C-terminal His-tagged UGT2A1-mediated 17-epiestriol-17-glucuronide formation at 5 mg after 5 hrs by NMR spectroscopic analysis in presence of UDPGA
T1 sequence (P0DTE4 whole entry): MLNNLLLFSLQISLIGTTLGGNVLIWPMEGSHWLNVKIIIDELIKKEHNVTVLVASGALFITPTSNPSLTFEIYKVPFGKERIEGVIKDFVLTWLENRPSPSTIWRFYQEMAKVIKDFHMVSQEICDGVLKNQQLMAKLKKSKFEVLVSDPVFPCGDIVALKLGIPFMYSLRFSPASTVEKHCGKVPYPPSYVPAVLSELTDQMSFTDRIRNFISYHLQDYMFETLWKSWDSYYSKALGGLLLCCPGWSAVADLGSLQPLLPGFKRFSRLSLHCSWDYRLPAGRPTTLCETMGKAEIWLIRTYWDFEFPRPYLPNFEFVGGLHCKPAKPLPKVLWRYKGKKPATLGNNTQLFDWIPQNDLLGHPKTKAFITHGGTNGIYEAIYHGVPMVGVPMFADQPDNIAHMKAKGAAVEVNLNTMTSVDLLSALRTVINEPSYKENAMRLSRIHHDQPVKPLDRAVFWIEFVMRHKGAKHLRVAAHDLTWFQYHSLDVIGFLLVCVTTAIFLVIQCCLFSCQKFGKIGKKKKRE

[3] = biological target: T2, UDP-glucuronosyltransferase 2B15 (Homo sapiens, UniProt P54855); assay: Drug metabolism assessed as recombinant human C-terminal His-tagged UGT2B15-mediated 13-epiestradiol-3-glucuronide/13-epiestradiol-17-glucuronide formation at 200 uM after 15 to 60 mins by HPLC analysis in presence of UDPGA; settings: recombinant enzyme, in the assay text read “UGT2B15-mediated” for “C-terminal His-tagged UGT2B15-mediated”
T2 sequence (P54855 whole entry): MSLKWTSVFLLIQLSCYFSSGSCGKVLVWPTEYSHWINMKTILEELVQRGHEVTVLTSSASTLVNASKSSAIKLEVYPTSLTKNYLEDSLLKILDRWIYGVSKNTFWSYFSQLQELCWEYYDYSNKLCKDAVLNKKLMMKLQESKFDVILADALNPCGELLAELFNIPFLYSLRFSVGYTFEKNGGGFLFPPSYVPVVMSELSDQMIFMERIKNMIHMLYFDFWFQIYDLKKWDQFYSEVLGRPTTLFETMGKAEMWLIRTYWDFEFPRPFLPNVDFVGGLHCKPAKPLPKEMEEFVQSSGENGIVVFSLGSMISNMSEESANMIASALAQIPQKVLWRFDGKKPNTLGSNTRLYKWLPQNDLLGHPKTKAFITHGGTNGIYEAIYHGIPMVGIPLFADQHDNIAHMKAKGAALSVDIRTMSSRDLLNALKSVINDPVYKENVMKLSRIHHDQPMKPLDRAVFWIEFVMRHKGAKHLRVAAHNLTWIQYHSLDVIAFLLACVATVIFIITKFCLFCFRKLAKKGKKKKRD
In short: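 UGT2B15 was a commercial enzyme without a His-tag, so rates were not normalized to expression. Screening used 200 μM substrate in triplicate, with membranes in 50 mM phosphate pH 7.4, 10 mM MgCl₂, 5 mM UDPGA and 10% DMSO. Incubation was 15–60 min at 37°C. The reaction was stopped with perchloric acid and analysed by HPLC. Controls lacked UDPGA.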

[4] = biological target: T1, UDP-glucuronosyltransferase 2A1; assay: Drug metabolism assessed as recombinant human C-terminal His-tagged UGT2A1-mediated 16-epiestriol-16-glucuronide formation after 15 to 60 mins by Michaelis-Menten equation analysis in presence of UDPGA; settings: recombinant enzyme
[5] = biological target: T3, UDP-glucuronosyltransferase 1A3 (Homo sapiens, UniProt P35503); assay: Drug metabolism assessed as recombinant human C-terminal His-tagged UGT1A3-mediated 16-epiestriol-16-glucuronide formation after 15 to 60 mins by Michaelis-Menten equation analysis in presence of UDPGA; settings: recombinant enzyme
T3 sequence (P35503 whole entry): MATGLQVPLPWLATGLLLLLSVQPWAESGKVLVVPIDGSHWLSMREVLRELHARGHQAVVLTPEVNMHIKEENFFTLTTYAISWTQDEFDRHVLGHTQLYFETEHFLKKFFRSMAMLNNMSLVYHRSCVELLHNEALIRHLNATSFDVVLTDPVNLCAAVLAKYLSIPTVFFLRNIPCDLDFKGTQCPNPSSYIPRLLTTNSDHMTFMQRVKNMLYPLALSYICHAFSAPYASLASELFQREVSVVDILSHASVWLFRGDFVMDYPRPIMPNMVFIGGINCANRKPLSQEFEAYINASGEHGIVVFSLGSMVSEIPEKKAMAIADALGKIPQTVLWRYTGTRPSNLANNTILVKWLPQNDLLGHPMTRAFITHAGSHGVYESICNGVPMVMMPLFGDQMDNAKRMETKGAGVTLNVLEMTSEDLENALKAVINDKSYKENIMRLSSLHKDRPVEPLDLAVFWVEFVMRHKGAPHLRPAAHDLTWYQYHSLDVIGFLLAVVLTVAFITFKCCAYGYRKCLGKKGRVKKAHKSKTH

## C[C@]12CC[C@@H]3c4ccc(O)cc4CC[C@H]3[C@@H]1C[C@@H](O)[C@H]2O
[1]
  Km: 380 µM
  Vmax: 805 pmol/min/mg
[2]
  Drug metabolism: metabolite_detected

## C[C@@]12CC[C@@H]3c4ccc(O)cc4CC[C@H]3[C@@H]1CC[C@@H]2O
[3]
  Drug metabolism: metabolite_detected

## C[C@]12CC[C@@H]3c4ccc(O)cc4CC[C@H]3[C@@H]1C[C@H](O)[C@@H]2O [EPIESTRIOL]
[4]
  Drug metabolism: 260 pmol/min/mg
[5]
  Drug metabolism: 5 pmol/min/mg
